# High-throughput results as filed in PubChem.
# ARNT TACC3 PPI – disruptors of ARNT/TACC3 protein interaction, primary screen, biochemical, AlphaScreen, single concentration | hit rate 0.66% among 390,000 | Transforming acidic coiled-coil-containing protein 3 (Homo sapiens), Q9Y6A5 | AlphaScreen His-ARNT PAS-B/GST-TACC3 binding, luminescence; TACC3 fragment carries E629A point mutation | inhibition, % at 9.99 µM | AID 623870, 2012;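 active means mean inhibition of replicates at least 50% and at least half of replicates each reaching 50%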;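 further: 0% = complete ARNT plus TACC3 wells and 100% = ARNT alone without TACC3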
# SR-BI uptake up – activators of SR-BI mediated DiI-HDL uptake, primary screen, ldlA[mSR-BI] CHO cells, DiI fluorescence. 3 h; 100 = double the neutral-control signal. activation, % at 12.5 µM. hit rate 0.096% among 320,000;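 active means mean replicate activation of at least 60% and every replicate at or above 60%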;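 further: 0% = median plate neutral-control signal and 100% = twice that signal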
#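 Material – SR-BI-overexpressing, LDLR-lacking CHO cells · Medium – BSA-supplemented, HEPES-buffered Ham's F12, pH 7.4 · Doses – single concentration · Times – compound with DiI-HDL co-incubation, 3 h at 37 °C · Measured by – bottom-read fluorescence, 550/595 nm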
# NSD2 inh – NSD2 histone methyltransferase inhibitors, primary screen, biochemical, AlphaScreen, single concentration, set 2; NSD2 peptide methylation, 120 min; inhibition, % at 12.5 µM; hit rate 0.54% among 310,000; AID 743445, 2014; in the data active means inhibition above about 50%
# Xi reactivation – activators of inactive X chromosome reactivation, primary screen, imaging, XiGFP fibroblasts, GFP high-content imaging, set 2; hit rate 0.055% among 360,000; XiGFP mouse fibroblasts, % GFP-positive cells imaging, 3 d; cells co-treated with 5-aza-dC sensitizer; scaled so ellipticine positive control = 100%; activation, % at 7.58 µM; AID 743238, 2013;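 active means mean normalized replicate activation at least 10% and every replicate at or above 10%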;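 further: 0% = median of on-plate neutral control wells and 100% = ellipticine 6 µM median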
#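 material = 68-5-11 XiGFP fibroblast line | medium = DMEM plus 5-aza-dC sensitizer | schedule = 3 days compound exposure | benchmarks = positive control ellipticine, 6 µM final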
# sPLA2-III inh – human group III sPLA2 inhibitors, primary screen, biochemical, QFRET, BODIPY PC-A2 liposome substrate | Group 3 secretory phospholipase A2 (Homo sapiens), Q9NZ20 | QFRET BODIPY PC-A2 liposome hydrolysis, fluorescence | inhibition, % at 12.2 µM | hit rate 0.56% among 370,000;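 active means inhibition above mean plus 3 SD of compounds lying within the high and low control bounds, cut at about 19% in these data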;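 further: 0% = median of test compound wells and 100% = no enzyme DMSO wells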
# Target sequence (Q9NZ20 whole entry, looked up): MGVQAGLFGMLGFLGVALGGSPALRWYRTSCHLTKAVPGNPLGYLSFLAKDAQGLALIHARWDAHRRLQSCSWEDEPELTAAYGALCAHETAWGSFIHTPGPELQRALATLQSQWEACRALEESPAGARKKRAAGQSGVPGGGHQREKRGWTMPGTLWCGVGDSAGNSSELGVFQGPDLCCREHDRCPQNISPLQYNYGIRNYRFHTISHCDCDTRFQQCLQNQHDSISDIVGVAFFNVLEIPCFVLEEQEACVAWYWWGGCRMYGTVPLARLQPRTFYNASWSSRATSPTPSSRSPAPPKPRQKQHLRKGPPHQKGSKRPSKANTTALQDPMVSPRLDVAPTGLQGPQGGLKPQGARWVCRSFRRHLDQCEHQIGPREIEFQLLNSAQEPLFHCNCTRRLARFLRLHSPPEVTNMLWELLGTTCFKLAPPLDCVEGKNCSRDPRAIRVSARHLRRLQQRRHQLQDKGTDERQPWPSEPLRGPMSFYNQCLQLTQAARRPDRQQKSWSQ
# SR-BI HDL uptake – inhibitors of SR-BI mediated HDL lipid uptake, primary screen, ldlA[mSR-BI] cells, fluorescence, single point; Scavenger receptor class B member 1 (Mus musculus), Q61009; ldlA[mSR-BI] CHO cells, DiI-HDL uptake fluorescence, 3 h; inhibition, % at 12.5 µM; hit rate 0.96% among 320,000;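 active means mean replicate inhibition of at least 70% and a set share of replicates each scoring 70 or more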;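 further: 0% = median of neutral control wells and 100% = median of positive control wells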
# sPLA2 confirm – human group III sPLA2 inhibitors, confirmation, biochemical, QFRET, triplicate | shares compounds with sPLA2-III inh | hit rate 34% among 2,000 | recombinant hGIII-sPLA2, BODIPY PC-A2 QFRET fluorescence | inhibition, % at 12.2 µM;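 active means mean inhibition across triplicates above the hit cutoff set in the earlier primary screen, cut at about 19% in these data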;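 further: 0% = enzyme with DMSO and 100% = DMSO wells lacking enzyme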
# BODIPY interf – 535nm fluorescence optical interference, confirmation, artefact control for HGIII-sPLA2 inhibitor project, biochemical, QFRET. hit rate 8.5% among 2,000. inhibition, % at 12.2 µM. shares compounds with sPLA2-III inh. BODIPY FL product fluorescence interference;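 active means average inhibition above the solvent-only control mean plus 3 SD, cut at about 6% in these data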;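 further: 0% = DMSO with substrate plus product and 100% = DMSO with substrate alone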
# 535nm interf DR – 535nm fluorescence optical interference, dose response, artefact control for HGIII-sPLA2 inhibitor project, biochemical, QFRET. BODIPY FL product fluorescence interference, cell-free. 240 tested, under 10 active. shares compounds with sPLA2-III inh. AID 743455, 2014. IC50, µM;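 active means IC50 at or below 10 µM; inactive means IC50 above 10 µM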
# Starred values were filed as active, the others as inactive; nt = no result given. Rows were chosen to be rich in hits. Some 2% of all compounds tested hit in one or more screens of this group.
SMILES,ARNT TACC3 PPI,SR-BI uptake up,NSD2 inh,Xi reactivation,sPLA2-III inh,SR-BI HDL uptake,sPLA2 confirm,BODIPY interf,others
CCc1ccc2c(c1)NC(=O)C2(C)Cc1ccc(F)cc1 (configuration not stated),nt,nt,1,0,-8,nt,nt,nt,
O=C(NCc1ccc2c(c1)OCO2)[C@H]1[C@H](CO)[C@H]2Cn3c(cccc3=O)[C@@H]1N2Cc1ccncc1,-3,nt,nt,1,nt,nt,nt,nt,
O=C(CN(Cc1cccs1)S(=O)(=O)c1ccc(S(=O)(=O)N2CCCCC2)cc1)Nc1ccccc1,5,27,-2,0,21*,-27,-2,0,
COc1ccc(S(=O)(=O)Nc2ccc3c(c2)C(=O)N([C@H](C)CO)C[C@H](C)[C@@H](CN(C)C(=O)Nc2ccc(F)cc2)O3)cc1,-13,nt,nt,0,nt,nt,nt,nt,
Cc1cc(C(=O)O)c(CSc2ncn[nH]2)o1,-4,11,7,nt,21*,-11,0,-5,
COC(=O)C1=C(C)N(Cc2ccc(C(F)(F)F)cc2)C(=NCc2ccc(OC)cc2)NC1c1ccccc1 (configuration not stated),nt,nt,nt,0,21*,nt,-24,-35,
O=C(Cn1c(=O)n(Cc2ccccc2)c(=O)c2cc(Cl)ccc21)NCC1CCCO1 (configuration not stated),2,26,-4,0,5,-26,nt,nt,
CCOC(=O)C1=CN(Cc2cccc(F)c2)S(=O)(=O)N(CC)C1c1ccc2ccccc2c1 (configuration not stated),2,1,nt,0,5,-1,nt,nt,
COc1ccc(Nc2nc(-c3ccc4c(c3)NC(=O)CO4)cs2)cc1,1,-44,-1,0,2,44,nt,nt,
O=C(/C=C/c1ccco1)NC(=S)NNC(=O)c1ccco1,29,17,29,nt,31*,-17,16,4,
COc1cccc(-c2cnc3c(c2)C(=O)N([C@H](C)CO)C[C@@H](C)[C@H](CN(C)Cc2ccccc2)O3)c1,1,nt,nt,-1,nt,nt,nt,nt,
COc1ccc2[nH]c(N=Nc3ccccc3C)c(O)c2c1,1,0,1,0,25*,0,10,2,
COc1cc(S(=O)(=O)N2CCOCC2)ccc1NC(=O)COC(=O)/C=C/c1cc(OC)c(OC)c(OC)c1,34,-32,-1,0,8,32,nt,nt,
CC(C)c1onc(C(=O)N(C)Cc2ccccc2)c1[N+](=O)[O-],-2,2,-1,0,22*,-2,-5,1,
CN(C)CCCNC(=S)/N=c1\sccn1Cc1ccccc1Cl,-19,4,20,nt,8,-4,nt,nt,
O=Cc1nc(Nc2cc(F)cc(F)c2)nc(NC2CCCC2)n1,nt,nt,nt,nt,28*,nt,23*,-8,
COc1ccc(C(=O)NC(=S)NNC(=O)[C@H]2C[C@@H]2c2ccccc2)cc1OC,28,-66,0,0,21*,66,40*,-21,535nm interf DR=>122
CN(C)c1cccc(C(=O)NNC(=S)NC2CC3CCC2C3)c1 (configuration not stated),7,-2,4,0,20*,2,25*,3,
CCOc1ccc(NC(=S)Nc2cccc3cnccc23)cc1,42,-22,14,0,12,22,nt,nt,
COc1ccc(-c2c(C(=O)c3ccccc3)[nH]c(N)c2C(=O)c2ccc(Br)cc2)cc1OC,nt,nt,nt,0,26*,nt,20*,-2,
CCOc1ccc(NC(=O)c2ccc3c(c2)S(=O)(=O)N=C2CCCCCN23)cc1,nt,nt,-3,0,19*,nt,0,-4,
N#Cc1cc(-c2ccc(Cl)cc2)cnc1Sc1ccccc1,-15,-22,-5,nt,2,22,nt,nt,
C/C(=N\NC(=O)c1cccc(N/N=C(\C)c2ccco2)c1)c1ccco1,0,-21,3,0,0,21,nt,nt,
CNC(=S)NNC(=O)Cc1ccc(OC)cc1,-14,12,-2,0,-1,-12,nt,nt,
COc1ccc(CNC(C)CCc2ccccc2)cc1 (configuration not stated),0,4,13,0,20*,-4,9,-16,
SMILES,ARNT TACC3 PPI,SR-BI uptake up,NSD2 inh,Xi reactivation,sPLA2-III inh,SR-BI HDL uptake,sPLA2 confirm,BODIPY interf,others
Cc1nn(C)c(Cl)c1S(=O)(=O)N[C@@H](c1ccccc1)[C@]1(C)C[C@H]1[C@@H](C)C(=O)Nc1ccc2ccccc2c1,-5,-42,nt,0,-37,42,nt,nt,
CN1CCN(C(=O)/C(=C/c2cccc([N+](=O)[O-])c2)NC(=O)c2ccccc2)CC1,-1,15,-6,0,4,-15,nt,nt,
CC1=NN(C(N)=S)C(=O)C1N=Nc1c(Cl)cc([N+](=O)[O-])cc1Cl (configuration not stated),21,8,-56,1,2,-8,nt,nt,
COc1ccc(Nc2nc(-c3ccccc3)c3ccccc3n2)cc1,3,8,1,0,5,-8,nt,nt,
CCC(=O)N1CC2(CN(C(=O)Nc3c(C)noc3C)C2)c2c([nH]c3cc(OC)ccc23)[C@@H]1CO,nt,nt,nt,1,nt,nt,nt,nt,
COc1ccc2nc(SCC(=O)Nc3cc(C)on3)c(C#N)cc2c1,-4,nt,6,0,2,nt,nt,nt,
CCc1c(-c2cccc(OC)c2)ncn1CCc1ccccc1OC,nt,nt,6,0,-5,nt,nt,nt,
CCOc1cc(C(=O)NC)cc(OCC)c1OCC,-4,-8,nt,nt,20*,8,-5,-7,
N#Cc1c(-c2cccs2)cc(C2CC2)nc1SCC(N)=O,-15,-6,0,nt,35*,6,12,-2,
CC(C)CN(C(=O)C1CCC1)c1c(N)n(Cc2ccccc2)c(=O)[nH]c1=O,-11,4,1,0,20*,-4,2,-7,
